Reference: ChEMBL document CHEMBL3351508, “Second-generation antibacterial benzimidazole ureas: discovery of a preclinical candidate with reduced metabolic liability” (J Med Chem, 2014)
Values after ≈ are worked out from the molar mass of the structure shown.

Tests used:
[1] = species on record: Rattus norvegicus; assay: Drug metabolism in rat assessed as reactive metabolites as rat liver protein binding per mg of protein at 100 uCi for 13 days measured on day 14; assay type: ADME, organism-based; details: in vivo, 312 h
Method in brief: (§1)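 Male rats were dosed with unlabeled compound at 90 mg/kg for 6 or 13 days, then given 100 μCi ¹⁴C-labeled compound on day 7 or 14 and killed 4 h later. Liver S9 (9000g) was washed with acetonitrile until free of unbound label and the pellet dissolved in 1 N NaOH at 60 °C. Radioactivity was counted by scintillation, normalized to Bradford protein, and expressed as pmol/mg.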

[2] = system: Staphylococcus aureus; assay: Antibacterial activity against Staphylococcus aureus ATCC 29213 by CLSI method in presence of human 50% serum; assay type: functional
Method in brief: (§2)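 Broth microdilution MIC in liquid medium following CLSI methods, with ATCC strains. Each run was accepted only if comparator antibiotics fell within their recommended quality-control ranges for the appropriate ATCC strain.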

[3] = system: Haemophilus influenzae; assay: Antibacterial activity against Haemophilus influenzae ATCC 49247 by CLSI method; assay type: functional; method in brief: as §2
[4] = system: Staphylococcus aureus; assay: Antibacterial activity against Staphylococcus aureus ATCC 29213 by CLSI method; assay type: functional; method in brief: as §2
[5] = system: Moraxella catarrhalis; assay: Antibacterial activity against Moraxella catarrhalis ATCC 25238 by CLSI method; assay type: functional; method in brief: as §2
[6] = system: Enterococcus faecium; assay: Antibacterial activity against Enterococcus faecium ATCC 49624 by CLSI method; assay type: functional; method in brief: as §2
[7] = system: Enterococcus faecalis; assay: Antibacterial activity against Enterococcus faecalis ATCC 29212 by CLSI method; assay type: functional; method in brief: as §2
[8] = system: Streptococcus pneumoniae; assay: Antibacterial activity against Streptococcus pneumoniae ATCC 10015 by CLSI method; assay type: functional; method in brief: as §2
[9] = species on record: Rattus norvegicus; assay: Drug metabolism in rat assessed as reactive metabolites as rat liver protein binding per mg of protein at 100 uCi for 6 days measured on day 7; assay type: ADME, organism-based; details: in vivo, 144 h; method in brief: as §1
[10] = system: Staphylococcus epidermidis; assay: Antibacterial activity against Staphylococcus epidermidis ATCC 12228 by CLSI method; assay type: functional; method in brief: as §2
[11] = Inhibition of Staphylococcus aureus DNA topoisomerase-4 C2E2 using pBR322 plasmid DNA as substrate by coupled enzyme reaction assay
[12] = molecular target: DNA gyrase (Escherichia coli, UniProt P0AES4+P0AES6); assay: Inhibition of […] Escherichia coli DNA gyrase A2B2 using pBR322 plasmid DNA as substrate by coupled enzyme reaction assay; assay type: protein-complex assay
[13] = Drug metabolism in rat assessed as metabolites in urine at 30 mg/kg, po; assay type: ADME, organism-based; set-up: dose 30 mg/kg, route oral; details: in vivo
[14] = system: Staphylococcus aureus; assay: Antibacterial activity against methicillin-susceptible Staphylococcus aureus ATCC 29213 infected in mouse thigh assessed reduction in colony forming unit at 25 mg/kg, po bid after 72 hrs; assay type: functional
[15] = molecular target: T1, Cytochrome P450 2C8 (Homo sapiens, UniProt P10632); assay: Drug metabolism in recombinant CYP2C8 (unknown origin) at 1 uM after 30 mins; assay type: ADME; details: recombinant enzyme, 0.5 h
T1 sequence (P10632 whole entry): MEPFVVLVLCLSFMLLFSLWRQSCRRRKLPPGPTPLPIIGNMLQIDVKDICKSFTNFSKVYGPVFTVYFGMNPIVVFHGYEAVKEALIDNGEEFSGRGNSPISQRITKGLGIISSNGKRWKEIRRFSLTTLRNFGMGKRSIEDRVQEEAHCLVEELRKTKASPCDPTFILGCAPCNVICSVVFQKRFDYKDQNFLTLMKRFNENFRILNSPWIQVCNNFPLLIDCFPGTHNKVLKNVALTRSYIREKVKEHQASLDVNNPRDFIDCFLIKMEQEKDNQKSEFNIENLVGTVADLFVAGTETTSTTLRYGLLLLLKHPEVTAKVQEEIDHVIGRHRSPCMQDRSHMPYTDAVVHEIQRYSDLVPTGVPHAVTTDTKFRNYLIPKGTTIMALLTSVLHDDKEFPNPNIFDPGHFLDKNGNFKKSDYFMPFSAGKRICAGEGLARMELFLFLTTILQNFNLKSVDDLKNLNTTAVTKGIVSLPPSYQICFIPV
Method in brief: (§3)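 Parent at 1 and 10 μM was incubated with individual recombinant CYP supersomes, with and without NADPH, for 0, 15 and 30 min. Formation of the imine metabolite was quantified by LC-MS/MS.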

[16] = Drug metabolism in rat assessed as metabolites in feces at 30 mg/kg, po; assay type: ADME, organism-based; set-up: dose 30 mg/kg, route oral; details: in vivo
[17] = system: Plasma; assay: Drug metabolism in rat assessed as metabolites in plasma at 30 mg/kg, po; assay type: ADME, organism-based; set-up: dose 30 mg/kg, route oral; details: in vivo
[18] = molecular target: T2, Cytochrome P450 2B6 (Homo sapiens, UniProt P20813); assay: Drug metabolism in recombinant CYP2B6 (unknown origin) at 1 uM after 30 mins; assay type: ADME; details: recombinant enzyme, 0.5 h; method in brief: as §3
T2 sequence (P20813 whole entry): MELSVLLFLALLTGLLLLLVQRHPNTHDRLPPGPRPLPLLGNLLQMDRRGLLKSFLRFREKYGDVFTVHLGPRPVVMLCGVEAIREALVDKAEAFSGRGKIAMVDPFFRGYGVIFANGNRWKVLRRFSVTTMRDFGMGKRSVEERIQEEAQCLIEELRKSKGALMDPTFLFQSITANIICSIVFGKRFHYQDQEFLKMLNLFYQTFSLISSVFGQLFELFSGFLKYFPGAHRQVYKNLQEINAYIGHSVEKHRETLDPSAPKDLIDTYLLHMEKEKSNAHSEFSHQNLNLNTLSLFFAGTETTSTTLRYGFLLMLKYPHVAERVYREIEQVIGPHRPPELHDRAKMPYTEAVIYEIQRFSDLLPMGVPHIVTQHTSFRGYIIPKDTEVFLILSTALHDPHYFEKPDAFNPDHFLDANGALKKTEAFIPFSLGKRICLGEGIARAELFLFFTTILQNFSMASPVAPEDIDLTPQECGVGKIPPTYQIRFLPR

[19] = Drug metabolism in rat assessed as metabolites in bile at 30 mg/kg, po; assay type: ADME, organism-based; set-up: dose 30 mg/kg, route oral; details: in vivo
[20] = molecular target: Cytochrome P450 2C9 (Homo sapiens, UniProt P11712); assay: Drug metabolism in recombinant CYP2C9 (unknown origin) at 1 uM after 30 mins; assay type: ADME; details: recombinant enzyme, 0.5 h; method in brief: as §3
Chain of Cytochrome P450 2C9 (P11712 whole entry): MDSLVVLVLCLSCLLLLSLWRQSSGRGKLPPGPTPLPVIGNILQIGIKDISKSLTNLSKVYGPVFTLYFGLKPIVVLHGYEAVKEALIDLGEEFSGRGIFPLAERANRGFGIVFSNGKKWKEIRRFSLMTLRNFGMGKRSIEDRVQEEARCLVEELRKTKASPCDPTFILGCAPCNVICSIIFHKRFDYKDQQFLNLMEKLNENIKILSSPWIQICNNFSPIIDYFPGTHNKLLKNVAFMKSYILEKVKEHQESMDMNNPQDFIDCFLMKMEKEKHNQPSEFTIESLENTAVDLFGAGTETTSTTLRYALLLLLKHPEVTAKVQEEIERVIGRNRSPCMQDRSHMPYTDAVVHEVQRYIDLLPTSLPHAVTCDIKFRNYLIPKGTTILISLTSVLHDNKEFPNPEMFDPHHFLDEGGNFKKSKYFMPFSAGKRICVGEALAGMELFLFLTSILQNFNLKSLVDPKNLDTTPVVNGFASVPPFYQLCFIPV

[21] = molecular target: Cytochrome P450 2C19 (Homo sapiens, UniProt P33261); assay: Drug metabolism in recombinant CYP2C19 (unknown origin) at 1 uM after 30 mins; assay type: ADME; details: recombinant enzyme, 0.5 h; method in brief: as §3
Chain of Cytochrome P450 2C19 (P33261 whole entry): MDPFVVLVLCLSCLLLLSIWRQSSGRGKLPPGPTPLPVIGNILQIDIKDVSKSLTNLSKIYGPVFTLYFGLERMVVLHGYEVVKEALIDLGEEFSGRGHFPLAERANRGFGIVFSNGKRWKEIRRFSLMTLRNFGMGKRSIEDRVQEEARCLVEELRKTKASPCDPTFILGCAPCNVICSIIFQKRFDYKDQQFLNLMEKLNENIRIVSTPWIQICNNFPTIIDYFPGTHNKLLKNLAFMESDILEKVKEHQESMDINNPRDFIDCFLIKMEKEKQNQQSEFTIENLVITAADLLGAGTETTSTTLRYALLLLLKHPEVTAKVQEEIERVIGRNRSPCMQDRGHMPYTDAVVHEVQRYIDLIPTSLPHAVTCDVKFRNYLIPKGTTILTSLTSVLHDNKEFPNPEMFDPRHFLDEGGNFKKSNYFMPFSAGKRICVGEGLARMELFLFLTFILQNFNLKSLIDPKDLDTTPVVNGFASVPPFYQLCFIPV

[22] = system: Liver microsome; assay: Drug metabolism in rat liver microsomes assessed as compound formation treated with 30 uM 1-Ethyl-3-(5-(5-fluoropyridin-3-yl)-7-(pyrimidin-2-yl)-1H-benzo-[d]imidazol-2-yl)urea for 1 hr; assay type: ADME
[23] = system: Liver microsome; assay: Drug metabolism in human liver microsomes assessed as compound formation treated with 30 uM 1-Ethyl-3-(5-(5-fluoropyridin-3-yl)-7-(pyrimidin-2-yl)-1H-benzo-[d]imidazol-2-yl)urea for 1 hr; assay type: ADME
[24] = Drug metabolism in human liver S9 fractions assessed as compound formation treated with 30 uM 1-Ethyl-3-(5-(5-fluoropyridin-3-yl)-7-(pyrimidin-2-yl)-1H-benzo-[d]imidazol-2-yl)urea for 1 hr; assay type: ADME, subcellular, Liver S9 fraction; details: s9, 1 h
[25] = Drug metabolism in monkey liver microsomes assessed as compound formation treated with 30 uM 1-Ethyl-3-(5-(5-fluoropyridin-3-yl)-7-(pyrimidin-2-yl)-1H-benzo-[d]imidazol-2-yl)urea for 1 hr; assay type: ADME, Macaca mulatta; details: rhesus monkey

Structure (SMILES) | MIC [2] [µg/mL] | MIC [3] [µg/mL] | MIC [4] [µg/mL] | MIC [7] [µg/mL] | MIC [8] [µg/mL] | Ki [11] [nM] | Ki [12] [nM] | Drug metabolism [22] | Drug metabolism [23] | Drug metabolism [24] | Drug metabolism [25] | also measured
CCNC(=O)Nc1nc2cc(-c3cnc(C(C)(C)O)nc3)c(F)c([C@H]3CCCO3)c2[nH]1 | 0.25 | 0.5 (≈ 1.17 µM) | 0.032 (≈ 0.0747 µM) | 0.032 (≈ 0.0747 µM) | ≤ 0.008 | 9 | – | – | – | – | – | Drug metabolism [1]: < 5 pmol; MIC [5]: ≤ 0.016 µg/mL; MIC [6]: 0.125 µg/mL (≈ 0.292 µM); Drug metabolism [9]: < 5 pmol; MIC [10]: ≤ 0.008 µg/mL
CCNC(=O)Nc1nc2cc(-c3cccnc3)cc(-c3ncccc3F)c2[nH]1 | 1 | 1 (≈ 2.66 µM) | 0.031 (≈ 0.0824 µM) | 0.016 (≈ 0.0425 µM) | ≤ 0.008 | – | 6 | – | – | – | – | –
CCNC(=O)Nc1nc2cc(-c3cnc(C(C)(C)O)nc3)cc(-c3ncccc3F)c2[nH]1 | 0.25 | 1 (≈ 2.3 µM) | 0.031 (≈ 0.0712 µM) | 0.032 (≈ 0.0735 µM) | ≤ 0.008 | < 6 | < 4 | – | – | – | – | –
CCNC(=O)Nc1nc2cc(-c3cncc(F)c3)cc(-c3ncccn3)c2[nH]1 | 0.25 | 1 (≈ 2.65 µM) | 0.016 (≈ 0.0424 µM) | < 0.008 | ≤ 0.008 | < 6 | 5 | – | – | – | – | Drug metabolism [13]: metabolite_notdetected; log10cfu [14]: >4; Drug metabolism [15]: metabolite_notdetected; Drug metabolism [16]: metabolite_notdetected; Drug metabolism [17]: metabolite_notdetected; Drug metabolism [18]: metabolite_notdetected; Drug metabolism [19]: metabolite_notdetected; Drug metabolism [20]: metabolite_notdetected; Drug metabolism [21]: metabolite_notdetected
C=CNC(=O)Nc1nc2cc(-c3cncc(F)c3)cc(-c3ncccn3)c2[nH]1 | – | – | – | – | – | – | – | metabolite_detected | metabolite_detected | metabolite_detected | metabolite_detected | –
O=C(Nc1nc2cc(-c3cncc(F)c3)cc(-c3ncccn3)c2[nH]1)NC1CO1 (stereo not drawn) | – | – | – | – | – | – | – | metabolite_detected | metabolite_detected | metabolite_detected | metabolite_detected | –
